Entries after “also recorded” stand apart in the source; their conditions may differ. Non-standard residues stand in square brackets, D forms with d. No end group written: not given here. Hyp = O=C(O)[C@@H]1C[C@@H](O)CN1
B1: T16: recombinant 480aa protein, 16 tandem repeats of the triple-helix fragment of hCOL3A1, Gly483-Pro512 (C1P) (protein)
chain: GERGAPGFRGPAGPNGIPGEKGPAGERGAPGERGAPGFRGPAGPNGIPGEKGPAGERGAPGERGAPGFRGPAGPNGIPGEKGPAGERGAPGERGAPGFRGPAGPNGIPGEKGPAGERGAPGERGAPGFRGPAGPNGIPGEKGPAGERGAPGERGAPGFRGPAGPNGIPGEKGPAGERGAPGERGAPGFRGPAGPNGIPGEKGPAGERGAPGERGAPGFRGPAGPNGIPGEKGPAGERGAPGERGAPGFRGPAGPNGIPGEKGPAGERGAPGERGAPGFRGPAGPNGIPGEKGPAGERGAPGERGAPGFRGPAGPNGIPGEKGPAGERGAPGERGAPGFRGPAGPNGIPGEKGPAGERGAPGERGAPGFRGPAGPNGIPGEKGPAGERGAPGERGAPGFRGPAGPNGIPGEKGPAGERGAPGERGAPGFRGPAGPNGIPGEKGPAGERGAPGERGAPGFRGPAGPNGIPGEKGPAGERGAP
modifications: left off: thioredoxin, end not stated, state not stated
B2: host-guest peptide C3Pa, (Pro-Hyp-Gly)3-FRGPAGPNGIPG-(Pro-Hyp-Gly)3 (peptide)
chain: P[Hyp]GP[Hyp]GP[Hyp]GFRGPAGPNGIPGP[Hyp]GP[Hyp]GP[Hyp]G

What was measured:
[1] = system: 3T3 cells; format: cell-based, mouse
[2] = system: 3T3 cells; experiment: Cytotoxicity assay; format: cell-based, mouse; conditions: CCK-8, up to 1 mg/ml, Fig. 4D
Outline: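 Mouse fibroblast BALB 3T3 cells were exposed to a recombinant collagen III tandem-repeat protein or collagen-derived peptides at concentrations up to 1000 μg/ml. Viability was read with CCK-8 following the manufacturer's manual. CC50 was the intended read-out.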

[3] = target: the molecule itself; experiment: crystal structure

Molecule	cell adhesion activity (relative cell adhesion rate) [1]	cytotoxicity [2]	stoichiometry N [3]
bovine serum albumin [BSA, reference compound]	no significant adhesion activity	–	–
C1P: native hCOL3A1 peptide, Gly483-Pro512 (GERGAPGFRGPAGPNGIPGEKGPAGERGAP)	the most potent cell adhesion activity; also recorded: much stronger cell adhesion activity than that of Type I collagen	–	–
B1	very strong cell adhesion activity	No obvious cytotoxicity	–
B2	–	–	3

Source: PMC7092849 (Biochemical and Biophysical Research Communications, 2018)
